Measurements as given in article PMC12495087 (ESMO Open, 2025).

Key:
[1] = test system: RET-fusion-positive NSCLC; test: phase I study: tumor response per RECIST v.1.1, NSCLC; format: in vivo, human
[2] = test system: RET-mutant MTC; test: phase I study: tumor response per RECIST v.1.1, MTC; format: in vivo, human
[3] = test system: tumors with cfDNA-detected RET alterations; test: clinical outcome by cfDNA RET alteration; format: in vivo, human
Method in brief: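 Adults with advanced RET-altered solid tumours took oral drug once daily in 28-day cycles (10–150 mg dose escalation; expansion at recommended phase II dose). RET status came from plasma cfDNA drawn at screening (within 28 days pre-dose), cycle 1 day 15 (±2 days) and cycle 2 day 1. Investigator assessed response by RECIST v1.1 in patients with evaluable response and tumour-size change. ORR/DCR given with two-sided 95% exact CIs.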

[4] = target: RET; settings: read-out: kd, potency against RET; cited from earlier work
[5] = test system: vascular endothelial growth factor receptor 2; settings: cited from earlier work
[6] = test system: RET G810; settings: cited from earlier work
[7] = 58 patients with cfDNA RET alterations
[8] = cfDNA RET alteration total, n = 58

COc1cc2cc(-c3ccc(CC(=O)Nc4cc(C(C)(C)C(F)(F)F)no4)cn3)cnc2cc1OC [BOS172738]
median PFS ([1]; NSCLC): 6.18 months | median DoR ([1]; confirmed responders with NSCLC): 10.17 months | median PFS ([2]; MTC): 12.75 months | median DoR ([2]; confirmed responders with MTC): 19.15 months | partial responses as best response [3, 7]: 29% | progressive disease as best response [3, 7]: 28% | stable disease as best response [3, 7]: 43% | BOR: PD [3, 8]: 16 (28) n (%) | BOR: PR [3, 8]: 17 (29) n (%) | BOR: SD [3, 8]: 25 (43) n (%) | DCR (PR + SD) [3, 8]: 42 (72) n (%) | ORR [3, 8]: 17 (29) n (%) | BOR: PD ([3]; cfDNA RET fusions + SNV, n = 2): 1 (50) n (%) | BOR: PR ([3]; cfDNA RET fusions + SNV, n = 2): 1 (50) n (%) | BOR: SD ([3]; cfDNA RET fusions + SNV, n = 2): 0 n (%) | DCR (PR + SD) ([3]; cfDNA RET fusions + SNV, n = 2): 1 (50) n (%) | ORR ([3]; cfDNA RET fusions + SNV, n = 2): 1 (50) n (%) | BOR: PD ([3]; cfDNA RET fusions, n = 37): 6 (16) n (%) | BOR: PR ([3]; cfDNA RET fusions, n = 37): 12 (32) n (%) | BOR: SD ([3]; cfDNA RET fusions, n = 37): 19 (51) n (%) | DCR (PR + SD) ([3]; cfDNA RET fusions, n = 37): 31 (84) n (%) | ORR ([3]; cfDNA RET fusions, n = 37): 12 (32) n (%) | BOR: PD ([3]; cfDNA SNV, n = 19): 9 (47) n (%) | BOR: PR ([3]; cfDNA SNV, n = 19): 4 (21) n (%) | BOR: SD ([3]; cfDNA SNV, n = 19): 6 (32) n (%) | DCR (PR + SD) ([3]; cfDNA SNV, n = 19): 10 (53) n (%) | ORR ([3]; cfDNA SNV, n = 19): 4 (21) n (%) | Kd [4]: ≤ 1 nM | specificity to RET compared with vascular endothelial growth factor receptor 2 [5]: > 300 fold | activity against RET G810 resistance [6]: able to overcome RET G810 resistance
